Experimental data as given in ChEMBL document CHEMBL2417423, “Synthesis and antifungal activities of miltefosine analogs” (Bioorg Med Chem Lett, 2013).
Converted amounts (≈) assume the structure as drawn. The source made the active and inactive calls. The rule behind the calls is not given here.

Assays:
HepG2 = experiment: Cytotoxicity against human HepG2 cells after 48 hrs by neutral red; type: cell-based; conditions: HepG2, 48 h
[1] = Cytotoxicity against pig LLC-PK11 cells after 48 hrs by neutral red; type: cell-based; conditions: Sus scrofa, LLC-PK11, 48 h
Vero = experiment: Cytotoxicity against african green monkey Vero cells after 48 hrs by neutral red; type: cell-based; conditions: Chlorocebus sabaeus
Cryptococcus neoformans [2] = experiment: Antifungal activity against Cryptococcus neoformans ATCC 90113 at 20 ug/ml after 72 hrs; type: functional, organism-based
Pichia kudriavzevii [3] = experiment: Antifungal activity against Candida krusei ATCC 6258 at 20 ug/ml after 48 hrs; type: functional, organism-based
Aspergillus fumigatus [4] = experiment: Antifungal activity against Aspergillus fumigatus ATCC 90906 at 20 ug/ml after 48 hrs; type: functional, organism-based
Candida albicans [5] = experiment: Antifungal activity against Candida albicans ATCC 90028 at 20 ug/ml after 48 hrs; type: functional, organism-based
Nakaseomyces glabratus [6] = experiment: Antifungal activity against Candida glabrata ATCC 90030 after 48 hrs; type: functional; conditions: ATCC 90030, 48 h
How it was run: (§1)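 MIC is the lowest concentration with no detectable growth. MFC: 5 μL from each clear well moved to agar at 35°C, 48 h for Candida spp. and A. fumigatus, 72 h for C. neoformans; lowest concentration that kills. Values are means of three independent experiments (two for one analog).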

Aspergillus fumigatus [7] = experiment: Antifungal activity against Aspergillus fumigatus ATCC 90906 at 20 ug/ml after 48 hrs by spectrophotometry; type: functional, organism-based
Cryptococcus neoformans [8] = experiment: Antifungal activity against Cryptococcus neoformans ATCC 90113 at 20 ug/ml after 72 hrs by spectrophotometry; type: functional, organism-based
Candida albicans [9] = experiment: Antifungal activity against Candida albicans ATCC 90028 at 20 ug/ml after 48 hrs by spectrophotometry; type: functional, organism-based
Pichia kudriavzevii [10] = experiment: Antifungal activity against Candida krusei ATCC 6258 at 20 ug/ml after 48 hrs by spectrophotometry; type: functional, organism-based
Nakaseomyces glabratus [11] = experiment: Antifungal activity against Candida glabrata ATCC 90030 after 48 hrs by spectrophotometry; type: functional; conditions: ATCC 90030, 48 h; how it was run: as §1
Cryptococcus neoformans [12] = experiment: Antifungal activity against Cryptococcus neoformans ATCC 90113 after 72 hrs; type: functional; conditions: ATCC 90113, 72 h; how it was run: as §1
Pichia kudriavzevii [13] = experiment: Antifungal activity against Candida krusei ATCC 6258 after 48 hrs; type: functional; conditions: ATCC 6258, 48 h; how it was run: as §1
Aspergillus fumigatus [14] = experiment: Antifungal activity against Aspergillus fumigatus ATCC 90906 after 48 hrs; type: functional; conditions: ATCC 90906, 48 h; how it was run: as §1
Candida albicans [15] = experiment: Antifungal activity against Candida albicans ATCC 90028 after 48 hrs; type: functional; conditions: ATCC 90028, 48 h; how it was run: as §1
Aspergillus fumigatus [16] = experiment: Antifungal activity against Aspergillus fumigatus ATCC 90906 after 48 hrs by spectrophotometry; type: functional; conditions: ATCC 90906, 48 h; how it was run: as §1
Cryptococcus neoformans [17] = experiment: Antifungal activity against Cryptococcus neoformans ATCC 90113 after 72 hrs by spectrophotometry; type: functional; conditions: ATCC 90113, 72 h; how it was run: as §1
Pichia kudriavzevii [18] = experiment: Antifungal activity against Candida krusei ATCC 6258 after 48 hrs by spectrophotometry; type: functional; conditions: ATCC 6258, 48 h; how it was run: as §1
Candida albicans [19] = experiment: Antifungal activity against Candida albicans ATCC 90028 after 48 hrs by spectrophotometry; type: functional; conditions: ATCC 90028, 48 h; how it was run: as §1
Candida albicans [20] = experiment: Antifungal activity against Candida albicans SC5314 infected in CD-1 mouse assessed as host survival at 25 mg/kg, po administered 4, 24, 48, 72, and 96 hrs post inoculation measured up to 12 days relative to control; type: functional, organism-based; set-up: dose 25 mg/kg
How it was run: (§2)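 Male CD1 mice, 6-7 weeks old, five per group, infected by tail-vein injection of 1 × 10^6 C. albicans SC5314 cells. Dosed intraperitoneally or orally at 4, 24, 48, 72 and 96 h post inoculation; PBS-treated controls. Survival followed for 12 days and compared by Log-rank test.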

Candida albicans [21] = experiment: Antifungal activity against Candida albicans SC5314 infected in CD-1 mouse assessed as host survival at 5 mg/kg, po administered 4, 24, 48, 72, and 96 hrs post inoculation measured up to 12 days relative to control; type: functional, organism-based; set-up: dose 5 mg/kg; how it was run: as §2
Candida albicans [22] = experiment: Antifungal activity against Candida albicans SC5314 infected in CD-1 mouse assessed as host survival at 5 mg/kg, ip administered 4, 24, 48, 72, and 96 hrs post inoculation measured up to 8 days relative to control; type: functional, organism-based; set-up: dose 5 mg/kg
Candida albicans [23] = experiment: Antifungal activity against Candida albicans SC5314 infected in CD-1 mouse assessed as host survival at 1 mg/kg, ip administered 4, 24, 48, 72, and 96 hrs post inoculation measured up to […] relative to control; type: functional, organism-based; set-up: dose 1 mg/kg

Structure (SMILES) | IC50 (HepG2) [µg/mL] | IC50 [1] [µg/mL] | IC50 (Vero) [µg/mL] | Activity (Cryptococcus neoformans [2]) | Activity (Pichia kudriavzevii [3]) | Activity (Candida albicans [5]) | MFC (Nakaseomyces glabratus [6]) [µg/mL] | Activity (Cryptococcus neoformans [8]) | Activity (Candida albicans [9]) | Activity (Pichia kudriavzevii [10]) | MIC (Nakaseomyces glabratus [11]) [µg/mL] | MFC (Cryptococcus neoformans [12]) [µg/mL] | MFC (Pichia kudriavzevii [13]) [µg/mL] | MFC (Aspergillus fumigatus [14]) [µg/mL] | MFC (Candida albicans [15]) [µg/mL] | MIC (Aspergillus fumigatus [16]) [µg/mL] | MIC (Cryptococcus neoformans [17]) [µg/mL] | MIC (Pichia kudriavzevii [18]) [µg/mL] | MIC (Candida albicans [19]) [µg/mL] | further results
CCCCCCCCCCCCCCCCCCOP(=O)([O-])OCC[N+](C)(C)Cc1ccccc1 | 13 (≈ 25.4 µM) | 4.7 (≈ 9.18 µM) | > 25 | inactive | inactive | inactive | 4.2 (≈ 8.21 µM) | inactive | inactive | inactive | 4.2 (≈ 8.21 µM) |  |  |  |  |  |  |  |  | Activity (Aspergillus fumigatus [4]): inactive; Activity (Aspergillus fumigatus [7]): inactive
CCCCCCCCCCCCCCCCOP(=O)([O-])OCC[N+](C)(C)Cc1ccc([N+](=O)[O-])cc1 | 11.5 (≈ 21.8 µM) | 1.6 (≈ 3.03 µM) | > 25 |  |  |  | 2.5 (≈ 4.73 µM) |  |  |  | 2.5 (≈ 4.73 µM) | 2.5 (≈ 4.73 µM) | 3.3 (≈ 6.24 µM) | 7.5 (≈ 14.2 µM) | 2.5 (≈ 4.73 µM) | 2.5 (≈ 4.73 µM) | 2.5 (≈ 4.73 µM) | 2.5 (≈ 4.73 µM) | 2.5 (≈ 4.73 µM) | 
CCCCCCCCCCCCCCCCOP(=O)([O-])OCC[N+](C)(C)Cc1ccccc1 | > 25 | 4.8 (≈ 9.92 µM) | > 25 |  |  |  | 3.3 (≈ 6.82 µM) |  |  |  | 3.3 (≈ 6.82 µM) | 3.3 (≈ 6.82 µM) | 15 (≈ 31 µM) | 2.5 (≈ 5.17 µM) | 2.5 (≈ 5.17 µM) | 2.5 (≈ 5.17 µM) | 3.3 (≈ 6.82 µM) | 5 (≈ 10.3 µM) | 2.5 (≈ 5.17 µM) | Activity (Candida albicans [20]): inactive; Activity (Candida albicans [21]): inactive; Activity (Candida albicans [22]): inactive; Activity (Candida albicans [23]): inactive
COc1cccc2c1C(=O)c1c(O)c3c(c(O)c1C2=O)C[C@@](O)(C(=O)CO)C[C@@H]3O[C@H]1C[C@H](N)[C@H](O)[C@H](C)O1 [DOXORUBICIN] | 0.9 (≈ 1.66 µM) | 0.7 (≈ 1.29 µM) | > 5 |  |  |  |  |  |  |  |  |  |  |  |  |  |  |  |  | 
CCCCCCCCCCCCCCCCOP(=O)([O-])OCC[N+](C)(C)Cc1ccc(OC)cc1 | 12.9 (≈ 25.1 µM) | 1.9 (≈ 3.7 µM) | > 25 |  |  |  | 3.3 (≈ 6.42 µM) |  |  |  | 2.5 (≈ 4.87 µM) | 4.2 (≈ 8.18 µM) | 3.3 (≈ 6.42 µM) | 7.5 (≈ 14.6 µM) | 4.2 (≈ 8.18 µM) | 2.5 (≈ 4.87 µM) | 4.2 (≈ 8.18 µM) | 2 (≈ 3.89 µM) | 4.2 (≈ 8.18 µM) | 
CCCCCCCCCCCCCCCCOP(=O)([O-])OCC[N+](C)(C)Cc1ccc(Cl)cc1 | 21 (≈ 40.5 µM) | 3.2 (≈ 6.18 µM) | > 25 | inactive | inactive | inactive | 11.2 (≈ 21.6 µM) | inactive | inactive | inactive | 11.2 (≈ 21.6 µM) |  |  | 12.5 (≈ 24.1 µM) |  | 12.5 (≈ 24.1 µM) |  |  |  | 
